Laboratory results: ChEMBL document CHEMBL1926569, “Novel (E)-1-(4-methyl-2-(alkylamino)thiazol-5-yl)-3-arylprop-2-en-1-ones as potent antimicrobial agents” (2011)

Legend:
[1] = test system: Trichoderma viride; test: Ratio of bifonazole to compound for Trichoderma viride IAM 5061; type: functional
[2] = test system: Micrococcus flavus; test: Antibacterial activity against Micrococcus flavus ATCC 10240 incubated for 24 hrs followed by serial sub-cultivation for 24 hrs by microdilution; type: functional; conditions: ATCC 10240, 24 h
In short: (§1)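 MBC: after the 24 h LB broth microdilution (1.0 × 10⁴ CFU per well, 160 rpm), wells were serially sub-cultured into fresh broth plates and incubated a further 24 h. MBC is the lowest concentration with no visible growth, taken as 99.5% killing of the original inoculum. Duplicate, repeated three times.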

[3] = test system: Aspergillus ochraceus; test: Ratio of ketoconazole to compound for Aspergillus ochraceus ATCC 12066; type: functional
[4] = test system: Aspergillus ochraceus; test: Antifungal activity against Aspergillus ochraceus ATCC 12066 after 72 hrs by serial dilution technique; type: functional; conditions: ATCC 12066, 72 h
In short: (§2)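 Modified microdilution in 96-well plates. Fungi were kept on malt agar at 4 °C. Spores were washed off in sterile 0.85% saline with 0.1% Tween 80. Compounds were dissolved at 1 mg/ml in 5% DMSO with 0.1% Tween 80 and added to malt broth with inoculum. Plates were shaken at 160 rpm for 72 h at 28 °C. Duplicate, repeated three times.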

[5] = test system: Salmonella typhimurium; test: Antibacterial activity against Salmonella Typhimurium ATCC 13311 incubated for 24 hrs followed by serial sub-cultivation for 24 hrs by microdilution; type: functional, Salmonella enterica subsp. enterica serovar Typhimurium; conditions: Salmonella enterica, ATCC 13311, 24 h; in short: as §1
[6] = test system: Penicillium ochrochloron; test: Ratio of ketoconazole to compound for Penicillium ochrochloron ATCC 9112; type: functional
[7] = test system: Aspergillus ochraceus; test: Antifungal activity against Aspergillus ochraceus ATCC 12066 incubated for 72 hrs followed by serial sub-cultivation for 72 hrs by serial dilution technique; type: functional; conditions: ATCC 12066, 72 h
In short: (§3)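 MFC: material from 72 h malt broth microdilution wells was serially sub-cultured into fresh broth plates and incubated a further 72 h at 28 °C. Fungicidal concentration is taken from growth after sub-culture. Duplicate, repeated three times.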

[8] = test system: Pseudomonas aeruginosa; test: Antibacterial activity against Pseudomonas aeruginosa ATCC 27853 after 24 hrs by microdilution method; type: functional; conditions: ATCC 27853, 24 h
In short: (§4)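 Broth microdilution in 96-well plates. Bacterial suspensions were adjusted in sterile saline to 1.0 × 10⁵ CFU/ml, prepared daily and kept at 4 °C. Compound was added to LB broth with 1.0 × 10⁴ CFU per well and shaken at 160 rpm for 24 h at […] (so in the source). MIC is the lowest concentration with no visible growth under a binocular microscope. OD655 was also read. Duplicate, repeated three times.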

[9] = test system: Staphylococcus aureus; test: Antibacterial activity against Staphylococcus aureus ATCC 6538 incubated for 24 hrs followed by serial sub-cultivation for 24 hrs by microdilution method; type: functional; conditions: ATCC 6538, 24 h; in short: as §1
[10] = test system: Aspergillus ochraceus; test: Antifungal activity against Aspergillus ochraceus after 72 hrs by serial dilution technique
[11] = test system: Pseudomonas aeruginosa; test: Antibacterial activity against Pseudomonas aeruginosa ATCC 27853 incubated for 24 hrs followed by serial sub-cultivation for 24 hrs by microdilution; type: functional; conditions: ATCC 27853, 24 h; in short: as §1
[12] = test system: Aspergillus ochraceus; test: Ratio of bifonazole to compound for Aspergillus ochraceus ATCC 12066; type: functional
[13] = test system: Candida albicans; test: Antifungal activity against Candida albicans isolated from human after 72 hrs by serial dilution technique; type: functional; in short: as §2
[14] = test system: Escherichia coli; test: Antibacterial activity against Escherichia coli ATCC 35210 after 24 hrs by microdilution method; type: functional; conditions: ATCC 35210, 24 h; in short: as §4
[15] = test system: Bacillus cereus; test: Antibacterial activity against clinical isolate of Bacillus cereus after 24 hrs by microdilution method; type: functional; in short: as §4
[16] = test system: Aspergillus niger; test: Ratio of bifonazole to compound for Aspergillus niger ATCC 6275; type: functional
[17] = test system: Aspergillus niger; test: Antifungal activity against Aspergillus niger ATCC 6275 incubated for 72 hrs followed by serial sub-cultivation for 72 hrs by serial dilution technique; type: functional; conditions: ATCC 6275, 72 h; in short: as §3
[18] = test system: Candida albicans; test: Ratio of ketoconazole to compound for Candida albicans isolated from human; type: functional
[19] = test system: Aspergillus fumigatus; test: Antifungal activity against Aspergillus fumigatus isolated from human incubated for 72 hrs followed by serial sub-cultivation for 72 hrs by serial dilution technique; type: functional; in short: as §3
[20] = test system: Talaromyces funiculosus; test: Antifungal activity against Penicillium funiculosum ATCC 36839 incubated for 72 hrs followed by serial sub-cultivation for 72 hrs by serial dilution technique; type: functional; conditions: ATCC 36839, 72 h; in short: as §3
[21] = test system: Micrococcus flavus; test: Antibacterial activity against Micrococcus flavus ATCC 10240 after 24 hrs by microdilution method; type: functional; conditions: ATCC 10240, 24 h; in short: as §4
[22] = test system: Enterococcus faecalis; test: Antibacterial activity against Enterococcus faecalis isolated from human after 24 hrs by microdilution method; type: functional; in short: as §4
[23] = test system: Listeria monocytogenes; test: Antibacterial activity against Listeria monocytogenes NCTC 7973 after 24 hrs by microdilution method; type: functional; conditions: NCTC 7973, 24 h; in short: as §4
[24] = test system: Pseudomonas aeruginosa; test: Ratio of ampicillin MIC to compound MIC for Pseudomonas aeruginosa ATCC 27853; type: functional
[25] = test system: Trichoderma viride; test: Antifungal activity against Trichoderma viride IAM 5061 incubated for 72 hrs followed by serial sub-cultivation for 72 hrs by serial dilution technique; type: functional; conditions: IAM 5061, 72 h; in short: as §3
[26] = test system: Talaromyces funiculosus; test: Ratio of bifonazole to compound for Penicillium funiculosum ATCC 36839; type: functional
[27] = test system: Candida albicans; test: Antifungal activity against Candida albicans isolated from human incubated for 72 hrs followed by serial sub-cultivation for 72 hrs by serial dilution technique; type: functional; in short: as §3
[28] = test system: Penicillium ochrochloron; test: Ratio of bifonazole to compound for Penicillium ochrochloron ATCC 9112; type: functional
[29] = test system: Talaromyces funiculosus; test: Antifungal activity against Penicillium funiculosum ATCC 36839 after 72 hrs by serial dilution technique; type: functional; conditions: ATCC 36839, 72 h; in short: as §2
[30] = test system: Enterococcus faecalis; test: Antibacterial activity against Enterococcus faecalis isolated from human incubated for 24 hrs followed by serial sub-cultivation for 24 hrs by microdilution; type: functional; in short: as §1
[31] = test system: Aspergillus flavus; test: Antifungal activity against Aspergillus flavus ATCC 9643 after 72 hrs by serial dilution technique; type: functional; conditions: ATCC 9643, 72 h; in short: as §2
[32] = test system: Aspergillus flavus; test: Antifungal activity against Aspergillus flavus ATCC 9643 incubated for 72 hrs followed by serial sub-cultivation for 72 hrs by serial dilution technique; type: functional; conditions: ATCC 9643, 72 h; in short: as §3
[33] = test system: Listeria monocytogenes; test: Antibacterial activity against Listeria monocytogenes NCTC 7973 incubated for 24 hrs followed by serial sub-cultivation for 24 hrs by microdilution; type: functional; conditions: NCTC 7973, 24 h; in short: as §1
[34] = test system: Candida albicans; test: Ratio of bifonazole to compound for Candida albicans isolated from human; type: functional
[35] = test system: Staphylococcus aureus; test: Antibacterial activity against Staphylococcus aureus ATCC 6538 after 24 hrs by microdilution method; type: functional; conditions: ATCC 6538, 24 h; in short: as §4
[36] = test system: Bacillus cereus; test: Antibacterial activity against clinical isolate of Bacillus cereus incubated for 24 hrs followed by serial sub-cultivation for 24 hrs by microdilution; type: functional; in short: as §1
[37] = test system: Aspergillus niger; test: Antifungal activity against Aspergillus niger ATCC 6275 after 72 hrs by serial dilution technique; type: functional; conditions: ATCC 6275, 72 h; in short: as §2
[38] = test system: Penicillium ochrochloron; test: Antifungal activity against Penicillium ochrochloron ATCC 9112 incubated for 72 hrs followed by serial sub-cultivation for 72 hrs by serial dilution technique; type: functional; conditions: ATCC 9112, 72 h; in short: as §3
[39] = test system: Salmonella typhimurium; test: Antibacterial activity against Salmonella Typhimurium ATCC 13311 after 24 hrs by microdilution method; type: functional, Salmonella enterica subsp. enterica serovar Typhimurium; conditions: Salmonella enterica, ATCC 13311, 24 h; in short: as §4
[40] = test system: Trichoderma viride; test: Antifungal activity against Trichoderma viride IAM 5061 after 72 hrs by serial dilution technique; type: functional; conditions: IAM 5061, 72 h; in short: as §2
[41] = test system: Aspergillus fumigatus; test: Ratio of ketoconazole to compound for Aspergillus fumigatus isolated from human; type: functional
[42] = test system: Penicillium ochrochloron; test: Antifungal activity against Penicillium ochrochloron ATCC 9112 after 72 hrs by serial dilution technique; type: functional; conditions: ATCC 9112, 72 h; in short: as §2
[43] = test system: Escherichia coli; test: Antibacterial activity against Escherichia coli ATCC 35210 incubated for 24 hrs followed by serial sub-cultivation for 24 hrs by microdilution; type: functional; conditions: ATCC 35210, 24 h; in short: as §1

CCNc1nc(C)c(C(=O)/C=C/c2cccc(Br)c2)s1
58.2 µM: MFC [38]
28.9 µM: MIC [4] | MIC [13] | MIC [29] | MIC [40] | MIC [42]
28.6 µM: MIC [15]
57.1 µM: MIC [8] | MIC [14] | MFC [17] | MFC [19] | MIC [21] | MIC [22] | MFC [32] | MIC [35] | MIC [39]
85.7 µM: MBC [2] | MIC [23]
100 µM: MBC [33]
10: Ratio [1] | Ratio [3] | Ratio [6] | Ratio [12] | Ratio [16] | Ratio [18] | Ratio [24] | Ratio [26] | Ratio [28] | Ratio [34] | Ratio [41]
42.9 µM: MFC [7] | MIC [10] | MFC [20] | MIC [31] | MIC [37]
57.2 µM: MFC [25] | MFC [27]
71.4 µM: MBC [5] | MBC [9] | MBC [11] | MBC [30] | MBC [36] | MBC [43]

CCNc1nc(C)c(C(=O)/C=C/c2ccc(OC)cc2)s1
10: Ratio [1] | Ratio [3] | Ratio [6] | Ratio [12] | Ratio [16] | Ratio [18] | Ratio [24] | Ratio [26] | Ratio [28] | Ratio [34] | Ratio [41]
82.5 µM: MBC [2]
31.3 µM: MIC [21]
49.7 µM: MBC [5] | MIC [14] | MIC [39]
82.8 µM: MFC [7] | MBC [11] | MFC [19] | MIC [23] | MFC [27] | MFC [32] | MBC [36] | MFC [38]
66.2 µM: MIC [4] | MIC [8] | MIC [10] | MIC [13] | MIC [15] | MFC [17] | MFC [20] | MIC [22] | MFC [25] | MIC [31] | MIC [35] | MIC [42] | MBC [43]
33.1 µM: MIC [29] | MIC [37] | MIC [40]
99.3 µM: MBC [9] | MBC [30] | MBC [33]

CCNc1nc(C)c(C(=O)/C=C/c2ccccc2OC)s1
49.7 µM: MIC [10] | MIC [37]
99.3 µM: MBC [9] | MBC [11]
66.2 µM: MIC [4] | MIC [15] | MFC [17] | MFC [19] | MFC [20] | MFC [25] | MFC [27] | MIC [31] | MIC [35] | MIC [42]
31.3 µM: MIC [21]
82.8 µM: MBC [2] | MBC [5] | MFC [7] | MIC [8] | MIC [14] | MIC [22] | MIC [23] | MBC [30] | MFC [32] | MBC [36] | MFC [38] | MBC [43]
116 µM: MBC [33]
33.1 µM: MIC [13] | MIC [29] | MIC [39] | MIC [40]
10: Ratio [1] | Ratio [3] | Ratio [6] | Ratio [12] | Ratio [16] | Ratio [18] | Ratio [24] | Ratio [26] | Ratio [28] | Ratio [34] | Ratio [41]
